Source: ChEMBL document CHEMBL4043120 (Bioorg Med Chem, 2017)
pIC50: −log10 of the molar value. Activity calls are given as the source filed them. The rule behind the calls is not given here.

Columns and labels:
[1] = target: T1, Histone-lysine N-methyltransferase EHMT1 (Homo sapiens) (UniProt Q9H9B1); test: (§1) Inhibition of EHMT1 (unknown origin) preincubated for 5 mins followed by SAM and biotinylated H3K9 peptide addition measured after 120 mins by HTRF assay
T1 sequence (whole entry): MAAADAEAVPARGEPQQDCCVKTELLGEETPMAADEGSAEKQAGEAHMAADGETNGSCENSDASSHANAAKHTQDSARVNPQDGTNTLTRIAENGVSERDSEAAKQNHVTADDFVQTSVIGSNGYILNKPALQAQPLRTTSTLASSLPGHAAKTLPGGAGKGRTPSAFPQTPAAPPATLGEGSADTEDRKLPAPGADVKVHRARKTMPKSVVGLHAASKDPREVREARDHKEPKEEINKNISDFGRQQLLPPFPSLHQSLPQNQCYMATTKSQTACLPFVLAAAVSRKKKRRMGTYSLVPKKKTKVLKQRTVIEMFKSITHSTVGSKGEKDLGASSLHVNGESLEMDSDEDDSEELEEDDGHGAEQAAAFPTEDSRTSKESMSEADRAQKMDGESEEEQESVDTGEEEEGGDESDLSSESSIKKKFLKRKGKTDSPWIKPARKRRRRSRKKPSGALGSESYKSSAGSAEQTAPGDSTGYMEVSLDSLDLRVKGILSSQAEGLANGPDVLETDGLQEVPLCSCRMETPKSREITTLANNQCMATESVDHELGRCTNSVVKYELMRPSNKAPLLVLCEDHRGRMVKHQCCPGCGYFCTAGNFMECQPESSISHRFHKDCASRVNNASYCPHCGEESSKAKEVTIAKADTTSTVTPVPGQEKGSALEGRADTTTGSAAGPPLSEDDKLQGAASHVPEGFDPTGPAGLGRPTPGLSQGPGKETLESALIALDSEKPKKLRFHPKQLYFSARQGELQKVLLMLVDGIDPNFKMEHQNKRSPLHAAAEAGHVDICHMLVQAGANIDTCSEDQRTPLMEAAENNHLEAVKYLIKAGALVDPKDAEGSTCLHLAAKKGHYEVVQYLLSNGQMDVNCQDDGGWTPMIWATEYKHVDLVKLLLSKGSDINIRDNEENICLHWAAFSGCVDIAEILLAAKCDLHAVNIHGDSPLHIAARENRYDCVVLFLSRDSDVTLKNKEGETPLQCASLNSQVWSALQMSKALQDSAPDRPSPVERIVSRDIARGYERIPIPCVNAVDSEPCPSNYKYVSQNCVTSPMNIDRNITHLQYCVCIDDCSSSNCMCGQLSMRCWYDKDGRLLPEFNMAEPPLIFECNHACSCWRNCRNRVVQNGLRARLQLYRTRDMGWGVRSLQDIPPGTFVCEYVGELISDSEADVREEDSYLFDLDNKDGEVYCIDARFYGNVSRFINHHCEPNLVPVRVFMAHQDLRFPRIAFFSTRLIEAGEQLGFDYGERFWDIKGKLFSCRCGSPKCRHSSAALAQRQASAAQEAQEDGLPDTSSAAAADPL
Outline: (§2)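 Final 0.4 nM enzyme, 150 nM biotinylated H3(1-21)K9 peptide, 6 μM SAM, pH 8.8 Tris buffer, 1% DMSO. Eu-antibody/SA-XL665 HTRF read at 665/620 nm. Mean±SEM of 3-4 independent experiments in triplicate.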

[2] = target: T1, Histone-lysine N-methyltransferase EHMT1 (Homo sapiens); test: Inhibition of EHMT1 (unknown origin) at 200 uM preincubated for 5 mins followed by SAM and biotinylated H3K9 peptide addition measured after 120 mins by HTRF assay relative to control
Outline: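 Final EHMT1 0.4 nM, biotinylated unmethylated H3(1-21)K9 peptide 150 nM, SAM 6 μM in 50 mM Tris-HCl pH 8.8, 50 mM NaCl, 1 mM DTT, 0.01% Tween-20; samples at 200 μM, 1% DMSO final. Detection by Eu-antibody plus streptavidin-XL665, 60 min. HTRF read: excitation 320 or 340 nm, emission 665/620 nm.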

[3] = target: T2, Histone-lysine N-methyltransferase EHMT2 (Homo sapiens) (UniProt Q96KQ7); test: (§3) Inhibition of EHMT2 (unknown origin) preincubated for 15 mins followed by SAM and biotinylated H3K9 peptide addition measured after 30 mins by TR-FRET assay
T2 sequence (whole entry): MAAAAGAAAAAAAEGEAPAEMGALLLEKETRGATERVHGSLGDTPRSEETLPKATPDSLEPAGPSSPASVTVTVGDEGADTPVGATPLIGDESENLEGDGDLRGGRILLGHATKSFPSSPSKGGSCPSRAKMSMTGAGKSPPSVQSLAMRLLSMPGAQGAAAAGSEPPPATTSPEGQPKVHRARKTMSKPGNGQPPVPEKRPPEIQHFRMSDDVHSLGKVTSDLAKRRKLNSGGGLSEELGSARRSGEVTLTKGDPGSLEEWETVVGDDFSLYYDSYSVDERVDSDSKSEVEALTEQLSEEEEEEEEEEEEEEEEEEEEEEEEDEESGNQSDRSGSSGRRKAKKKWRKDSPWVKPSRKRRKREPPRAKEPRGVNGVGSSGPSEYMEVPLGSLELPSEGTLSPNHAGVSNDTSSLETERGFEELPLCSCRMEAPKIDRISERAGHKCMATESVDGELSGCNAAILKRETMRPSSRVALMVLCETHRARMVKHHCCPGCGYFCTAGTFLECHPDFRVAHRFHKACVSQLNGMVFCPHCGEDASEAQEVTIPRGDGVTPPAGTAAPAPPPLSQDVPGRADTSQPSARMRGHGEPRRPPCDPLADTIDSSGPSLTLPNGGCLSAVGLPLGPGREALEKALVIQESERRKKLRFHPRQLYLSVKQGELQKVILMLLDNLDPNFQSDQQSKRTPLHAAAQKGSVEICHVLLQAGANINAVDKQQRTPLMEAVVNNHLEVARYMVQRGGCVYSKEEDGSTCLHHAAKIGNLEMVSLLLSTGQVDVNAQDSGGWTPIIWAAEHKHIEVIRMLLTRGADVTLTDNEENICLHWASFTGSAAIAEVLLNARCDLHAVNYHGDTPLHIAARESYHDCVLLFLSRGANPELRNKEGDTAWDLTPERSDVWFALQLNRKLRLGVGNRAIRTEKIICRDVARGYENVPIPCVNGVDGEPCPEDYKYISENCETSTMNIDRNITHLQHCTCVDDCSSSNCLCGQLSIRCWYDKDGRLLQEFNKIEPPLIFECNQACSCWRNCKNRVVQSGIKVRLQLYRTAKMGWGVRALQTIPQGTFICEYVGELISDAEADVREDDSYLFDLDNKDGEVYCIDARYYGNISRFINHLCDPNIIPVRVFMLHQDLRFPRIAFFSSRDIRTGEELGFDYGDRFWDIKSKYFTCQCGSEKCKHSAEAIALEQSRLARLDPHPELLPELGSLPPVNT

[4] = target: T2, Histone-lysine N-methyltransferase EHMT2 (Homo sapiens); test: Inhibition of EHMT2 (unknown origin) at 400 uM preincubated for 15 mins followed by SAM and biotinylated H3K9 peptide addition measured after 30 mins by TR-FRET assay relative to control
Outline: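 Single-point EHMT2 screen at 400 μM, 1% DMSO. Final 0.6 nM EHMT2, 0.5 µM biotinylated H3(1-21)K9 peptide, 3 µM SAM in 50 mM Tris-HCl pH 9.0, 50 mM NaCl, 1 mM DTT, 0.01% Tween-20. Detection 60 min with final 2 nM Eu-antibody, 50 nM ULight-streptavidin, 0.0001% poly-L-lysine. TR-FRET read at 665/620 nm.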

[5] = target: T3, Histone-lysine N-methyltransferase EHMT1 (Homo sapiens, UniProt Q9H9B1); test: as §1; conditions: for pIC50: read-out: IC50; outline: as §2
T3 sequence (Q9H9B1 whole entry): T1 sequence (whole entry)

MDA-MB-231 = test: Antiproliferative activity against human MDA-MB-231 cells at 200 uM after 72 hrs by sulforhodamine B assay relative to control; type: functional; conditions: MDA-MB-231, 72 h
[6] = target: T4, Histone-lysine N-methyltransferase EHMT2 (Homo sapiens, UniProt Q96KQ7); test: as §3
T4 sequence (Q96KQ7 whole entry): T2 sequence (whole entry)

[7] = target: Protein arginine N-methyltransferase 1 (Homo sapiens) (UniProt Q99873); test: Inhibition of PRMT1 (unknown origin) at 400 uM preincubated for 5 mins followed by SAM and H4 (1 to 25 residues) peptide addition measured after 1 hr by HTRF assay relative to control
Chain of Protein arginine N-methyltransferase 1 (Homo sapiens) (Q99873 whole entry, looked up, the tested form may be a part): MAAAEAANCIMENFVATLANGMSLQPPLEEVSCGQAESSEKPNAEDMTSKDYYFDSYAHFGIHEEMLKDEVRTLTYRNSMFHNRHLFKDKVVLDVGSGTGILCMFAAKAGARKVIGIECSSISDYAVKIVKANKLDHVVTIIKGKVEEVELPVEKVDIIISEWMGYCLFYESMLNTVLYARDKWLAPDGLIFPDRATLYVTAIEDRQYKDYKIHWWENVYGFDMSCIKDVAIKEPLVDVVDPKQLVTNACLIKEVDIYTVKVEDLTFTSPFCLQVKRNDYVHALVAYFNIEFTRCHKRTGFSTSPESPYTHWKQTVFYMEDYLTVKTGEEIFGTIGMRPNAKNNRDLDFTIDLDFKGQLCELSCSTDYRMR

HL-60 = test: Antiproliferative activity against human HL60 cells at 200 uM after 72 hrs by CCK8 assay relative to control; type: functional; conditions: HL-60, 72 h
[8] = target: T3, Histone-lysine N-methyltransferase EHMT1; test: Inhibition of EHMT1 (unknown origin)

SMILES | inhibition [1] | inhibition [2] | inhibition [3] | inhibition [4] | pIC50 [5] | pIC50 [6] | inhibition [7] | IC50 [5] | pIC50 [8] | inhibition at 200 µM (MDA-MB-231) | inhibition at 200 µM (HL-60)
Nc1ncnc2c1ncn2[C@@H]1O[C@H](C[C@H](N)CC2CCCC2)[C@@H](O)[C@H]1O | Dose-dependent effect | 12.5% | Dose-dependent effect | 43.6% |  |  |  |  |  |  | 
CCCN(CC1CCCCC1)C[C@H]1O[C@@H](n2cnc3c(N)ncnc32)[C@H](O)[C@@H]1O | Dose-dependent effect | inactive | Dose-dependent effect | 19.8% |  |  |  | Not Active |  |  | 
CN(CC1CCCCC1)C[C@H]1O[C@@H](n2cnc3c(N)ncnc32)[C@H](O)[C@@H]1O | Dose-dependent effect | inactive | Dose-dependent effect | 31.9% |  |  |  | Not Active |  |  | 
Nc1ncnc2c1ncn2[C@@H]1O[C@H](C[C@@H](N)CC2CCCCC2)[C@@H](O)[C@H]1O | Dose-dependent effect | 72.7% | Dose-dependent effect | 43.7% | 3.69 |  | inactive |  |  |  | 
COc1cc2nc(N3CCCN(C)CC3)nc(NC3CCN(Cc4ccccc4)CC3)c2cc1OC |  |  |  |  |  |  |  |  |  | 87.2% | 81.8%
Nc1ncnc2c1ncn2[C@@H]1O[C@H](C[C@@H](N)CC2CCCC2)[C@@H](O)[C@H]1O | Dose-dependent effect | 75.7% | Dose-dependent effect | 55.3% | 4.02 | 3.72 | inactive |  |  |  | 

More lines, main results first:

inhibition [1] | inhibition [2] | inhibition [3] | inhibition [4] | pIC50 [5] | pIC50 [6] | inhibition [7] | IC50 [5] | pIC50 [8] | SMILES | inhibition at 200 µM (MDA-MB-231) | inhibition at 200 µM (HL-60)
Dose-dependent effect | 53.2% | Dose-dependent effect | 44% | 3.94 |  |  |  |  | Nc1ncnc2c1ncn2[C@@H]1O[C@H](C[C@H](N)CC2CCC2)[C@@H](O)[C@H]1O |  | 
Dose-dependent effect | 88.9% | Dose-dependent effect | 77.6% | 4.66 | 4.40 | inactive |  |  | Nc1ncnc2c1ncn2[C@@H]1O[C@H](C[C@@H](N)CC2CC2)[C@@H](O)[C@H]1O | 41.4% | 37.9 to 38.4%
Dose-dependent effect | 100% | Dose-dependent effect | 79.5% | 4.55 |  |  |  | 4.70 to 7.00 | Nc1ncnc2c1ncn2[C@@H]1O[C@H](C[C@@H](N)CC[C@H](N)C(=O)O)[C@@H](O)[C@H]1O [SINEFUNGIN] | 42.8% | 41%
Dose-dependent effect | 69.7% | Dose-dependent effect | 58.9% | 4.32 | 3.77 | inactive |  |  | Nc1ncnc2c1ncn2[C@@H]1O[C@H](C[C@@H](N)CC2CCC2)[C@@H](O)[C@H]1O |  | 
Dose-dependent effect | 40.9% | Dose-dependent effect | 42.7% |  |  |  |  |  | Nc1ncnc2c1ncn2[C@@H]1O[C@H](C[C@@H](N)CCC2CCCCC2)[C@@H](O)[C@H]1O |  | 
Dose-dependent effect | 52.2% | Dose-dependent effect | 65.7% |  | 4.17 | 20% |  |  | Nc1ncnc2c1ncn2[C@@H]1O[C@H](C[C@H](N)CC2CC2)[C@@H](O)[C@H]1O |  | 
Dose-dependent effect | 46.3% | Dose-dependent effect | 47.8% |  |  |  |  |  | Nc1ncnc2c1ncn2[C@@H]1O[C@H](C[C@H](N)CCC2CCCCC2)[C@@H](O)[C@H]1O |  | 
Dose-dependent effect | 58.1% | Dose-dependent effect | 45.3% | 3.84 |  | inactive |  |  | Nc1ncnc2c1ncn2[C@@H]1O[C@H](C[C@H](N)CC2CCCCC2)[C@@H](O)[C@H]1O |  | 
Dose-dependent effect | 24.1% | Dose-dependent effect | 39.1% |  |  |  |  |  | CCN(CC1CCCCC1)C[C@H]1O[C@@H](n2cnc3c(N)ncnc32)[C@H](O)[C@@H]1O |  | 
